# ChEMBL document CHEMBL1123790, “Stereospecificity of the chloride ion channel: the action of chiral clofibric acid analogues” (J Med Chem, 1987)
# Key:
# Rattus norvegicus [1] = species on record: Rattus norvegicus; experiment: Concentration required to block 50% chloride conductance in rat extensor digitorum longus(EDL) muscle fibers; type: functional, organism-based
# In short: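 Male Wistar rats (180–220 g); EDL muscles in bath at 30 ± 1 °C, perfused with Ringer's (normal or Cl⁻-free methyl sulfate) containing compound, pH 7.3–7.4, from 10^-3 g/mL stocks in 1% NaHCO3. Intracellular microelectrode cable analysis; GCl = mean Gm − mean GK. Three or more concentrations (5–230 μM); curves fit to single-site binding by nonlinear least squares, IC50 ± SD.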
# Rattus norvegicus [2] = species on record: Rattus norvegicus; experiment: Resting membrane potential determined in rat extensor digitorum longus(EDL) muscle fibers at a concentration of 92 uM; type: functional
# In short: (§1)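 Male Wistar rat (180–220 g) EDL muscles in Ringer's bath at 30 ± 1 °C, pH 7.3–7.4. Two intracellular microelectrodes (current electrode within 100 μm of voltage electrode). Square-wave constant-current pulses applied after holding at -80 mV. Latency = maximum delay to action potential onset; threshold = minimal long-pulse current for one spike; spikes = maximum with strong depolarization. Mean ± SEM; Student's t test.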
# Rattus norvegicus [3] = species on record: Rattus norvegicus; experiment: Maximum number of spikes elicited by strong depolarizing pulses in rat extensor digitorum longus(EDL) muscle fibers was determined at a concentration of 92 uM; type: functional; in short: as §1
# Rattus norvegicus [4] = species on record: Rattus norvegicus; experiment: Latency was determined in rat extensor digitorum longus(EDL) muscle fibers at a concentration of 92 uM; type: functional; in short: as §1
# Rattus norvegicus [5] = species on record: Rattus norvegicus; experiment: Number of fibres over number of preparation sampled was determined at a concentration of 92 uM; type: functional
# Rattus norvegicus [6] = species on record: Rattus norvegicus; experiment: Minimal current intensity for a long pulse for a single action potential in rat extensor digitorum longus(EDL) muscle fibers was determined at a concentration of 92 uM; type: functional; in short: as §1
# Rattus norvegicus [7] = species on record: Rattus norvegicus; experiment: Minimal current intensity for a long pulse for a single action potential in rat extensor digitorum longus(EDL) muscle fibers was determined at a concentration of 230 uM; type: functional; in short: as §1
# Rattus norvegicus [8] = species on record: Rattus norvegicus; experiment: Resting membrane potential determined in rat extensor digitorum longus(EDL) muscle fibers at a concentration of 230 uM; type: functional; in short: as §1
# Rattus norvegicus [9] = species on record: Rattus norvegicus; experiment: Latency in rat extensor digitorum longus(EDL) muscle fibers was determined at a concentration of 230 uM; type: functional; in short: as §1
# Rattus norvegicus [10] = species on record: Rattus norvegicus; experiment: Number of fibres over number of preparation sampled was determined at a concentration of 230 uM; type: functional
# Rattus norvegicus [11] = species on record: Rattus norvegicus; experiment: Maximum number of spikes elicited by strong depolarizing pulses in rat extensor digitorum longus(EDL) muscle fibers was determined at a concentration of 230 uM; type: functional; in short: as §1
# Rattus norvegicus [12] = species on record: Rattus norvegicus; experiment: Resting membrane potential determined in rat extensor digitorum longus(EDL) muscle fibers at a concentration of 20 uM; type: functional; in short: as §1
# Rattus norvegicus [13] = species on record: Rattus norvegicus; experiment: Minimal current intensity for a long pulse for a single action potential in rat extensor digitorum longus muscle fibers was determined at a concentration of 20 uM; type: functional; in short: as §1
# Rattus norvegicus [14] = species on record: Rattus norvegicus; experiment: Maximum number of spikes elicited by strong depolarizing pulses in rat extensor digitorum longus muscle fibers was determined at a concentration of 20 uM; type: functional; in short: as §1
# Rattus norvegicus [15] = species on record: Rattus norvegicus; experiment: Number of fibres over number of preparation sampled was determined at a concentration of; type: functional
# Rattus norvegicus [16] = species on record: Rattus norvegicus; experiment: Latency in rat extensor digitorum longus(EDL) muscle fibers was determined at a concentration of 20 uM; type: functional; in short: as §1
# Rattus norvegicus [17] = species on record: Rattus norvegicus; experiment: Maximum number of spikes elicited by strong depolarizing pulses in rat extensor digitorum longus muscle fibers was determined at a concentration of 92 uM; type: functional
# In short: (§2)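 EDL fibres from male Wistar rats (180–220 g), in Ringer's at 30 ± 1 °C, pH 7.3–7.4, drug diluted from bicarbonate stock. Two intracellular microelectrodes within 100 μm; fibre held at -80 mV by holding current, then square-wave constant-current depolarizing pulses. Read-outs: resting potential, latency to action potential, threshold current (long pulse), maximal spike number; mean ± SEM, fibres/preparations counted; Student's t test.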
# Rattus norvegicus [18] = species on record: Rattus norvegicus; experiment: Latency in rat extensor digitorum longus(EDL) muscle fibers was determined at a concentration of 92 uM; type: functional; in short: as §2
# Rattus norvegicus [19] = species on record: Rattus norvegicus; experiment: Resting membrane potential in rat extensor digitorum longus(EDL) muscle fibers was determined at a concentration of 92 uM; type: functional; in short: as §2
# Rattus norvegicus [20] = species on record: Rattus norvegicus; experiment: Minimal current intensity for a long pulse for a single action potential in rat extensor digitorum longus(EDL) muscle fibers was determined at a concentration of 20 uM; type: functional; in short: as §2
# Rattus norvegicus [21] = species on record: Rattus norvegicus; experiment: Maximum number of spikes elicited by strong depolarizing pulses in rat extensor digitorum longus(EDL) muscle fibers was determined at a concentration of 20 uM; type: functional; in short: as §2
# Rattus norvegicus [22] = species on record: Rattus norvegicus; experiment: Number of fibres over number of preparation sampled was determined at a concentration of 20 uM; type: functional; in short: as §2
# Rattus norvegicus [23] = experiment: Concentration to block chloride membrane conductance (G Cl) in rat extensor digitorum longus (EDL) muscle fibers (in vivo and in vitro); type: functional, organism-based
# In short: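 Male Wistar rats 180–220 g; EDL muscles in bath at 30 ± 1 °C, perfused with Ringer's (normal or Cl⁻-free methyl sulfate), pH 7.3–7.4; compounds from 10^-3 g/mL stock in 1% NaHCO3, tested 5–230 μM. Intracellular microelectrode cable analysis; GCl = mean Gm minus mean GK; ≥3 concentrations; single-site binding fit by nonlinear least squares gives IC50 ± SD.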
# Rattus norvegicus [24] = species on record: Rattus norvegicus; experiment: Resting membrane potential in rat extensor digitorum longus(EDL) muscle fibers was determined at a concentration of 230 uM; type: functional; in short: as §2
compound,measurement,setting,value
CC(Oc1ccc(Cl)cc1)C(=O)O (racemic),IC50,Rattus norvegicus [1],81 µM
same,Resting potential,Rattus norvegicus [2],74 -mV
same,No. of spikes,Rattus norvegicus [3],12.5
same,Latency,Rattus norvegicus [4],24.3 ms
same,Fibers/preparations,Rattus norvegicus [5],18
same,Threshold current,Rattus norvegicus [6],79.1 nA
C[C@@H](Oc1ccc(Cl)cc1)C(=O)O,Threshold current,Rattus norvegicus [7],90 nA
same,Resting potential,Rattus norvegicus [8],73 -mV
same,Latency,Rattus norvegicus [9],6.2 ms
same,Fibers/preparations,Rattus norvegicus [10],8
same,No. of spikes,Rattus norvegicus [11],6.5
C[C@H](Oc1ccc(Cl)cc1)C(=O)O,IC50,Rattus norvegicus [1],12 µM
same,Resting potential,Rattus norvegicus [12],70 -mV
same,Threshold current,Rattus norvegicus [13],<65 nA
same,No. of spikes,Rattus norvegicus [14],<18
same,Fibers/preparations,Rattus norvegicus [15],15
same,Latency,Rattus norvegicus [16],<45.5 ms
CCC(Oc1ccc(Cl)cc1)C(=O)O (racemic),IC50,Rattus norvegicus [1],44 µM
same,No. of spikes,Rattus norvegicus [17],<15.6
same,Latency,Rattus norvegicus [18],<18.3 ms
same,Resting potential,Rattus norvegicus [19],< 65 -mV
same,Fibers/preparations,Rattus norvegicus [5],12
same,Threshold current,Rattus norvegicus [6],67.3 nA
CC[C@H](Oc1ccc(Cl)cc1)C(=O)O,IC50,Rattus norvegicus [1],10.3 µM
same,Resting potential,Rattus norvegicus [12],68 -mV
same,Threshold current,Rattus norvegicus [20],65 nA
same,No. of spikes,Rattus norvegicus [21],<15
same,Fibers/preparations,Rattus norvegicus [22],8
same,Latency,Rattus norvegicus [16],<30.2 ms
CC(C)(Oc1ccc(Cl)cc1)C(=O)O [CLOFIBRIC ACID],IC50,Rattus norvegicus [23],205 µM
CC[C@@H](Oc1ccc(Cl)cc1)C(=O)O,Threshold current,Rattus norvegicus [7],121 nA
same,Latency,Rattus norvegicus [9],5.2 ms
same,Fibers/preparations,Rattus norvegicus [10],13
same,No. of spikes,Rattus norvegicus [11],6.5
same,Resting potential,Rattus norvegicus [24],70 -mV
